Measured values published in ChEMBL document CHEMBL4477216, “Discovery and Optimization of Small Molecule Splicing Modifiers of Survival Motor Neuron 2 as a Treatment for Spinal Muscular Atrophy” (J Med Chem, 2016).

How the values were obtained:
[1] = organism: Homo sapiens; test: Inhibition of mRNA splicing of human SMN2 exon 7 transfected in HEK293H cells assessed as compound concentration required to increase full-length SMN2 mRNA level by 1.5 times after 24 hrs by RT-qPCR analysis relative to GAPDH; format: cell-based
Procedure, shortened: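 HEK293H cells stably carrying the SMN2 minigene (exon 6 to 5' exon 8 fused to firefly luciferase) were plated and held for 6 h, then treated 24 h in duplicate at varying concentrations (0.5% DMSO). Full-length minigene mRNA and GAPDH were quantified by TaqMan RT-qPCR using actual PCR efficiencies. Results were normalized to GAPDH and DMSO and expressed as fold change versus DMSO.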

[2] = tested on: Mus musculus; test: In vivo inhibition of mRNA splicing of human SMN2 exon 7 in FVB.Cg-Tg(SMN2 delta 7 exon)4299Ahmb Tg(SMN2)89Ahmb Smn1tm1Msd/J mouse assessed as median survival time at 6 mg/kg/day, po bid administered on postnatal day 24 (reference value: 14 days); format: functional
[3] = tested on: Mus musculus; test: In vivo inhibition of mRNA splicing of human SMN2 exon 7 in FVB.Cg-Tg(SMN2 delta 7 exon)4299Ahmb Tg(SMN2)89Ahmb Smn1tm1Msd/J mouse assessed as median survival time at 20 mg/kg/day, po bid administered on postnatal day 24 (reference value: 14 days); format: functional
[4] = tested on: Mus musculus; test: In vivo inhibition of mRNA splicing of human SMN2 exon 7 in FVB.Cg-Tg(SMN2 delta 7 exon)4299Ahmb Tg(SMN2)89Ahmb Smn1tm1Msd/J mouse assessed as increase in SMN protein level in quadriceps at 1 mg/kg, ip qd administered on postnatal day 3 to day 9 by HTRF assay relative to control; format: functional; parameters: scale not given: the % may be the effect or the level left
Procedure, shortened: (§1)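 Homozygous Δ7 SMA mice were dosed IP once daily from PND3 to PND9 with compound or vehicle (100% DMSO solution, 2.5 mL/kg). Brain, spinal cord and quadriceps were homogenized in RIPA buffer with protease inhibitors. SMN was read by HTRF (anti-SMN d2 and Kryptate antibodies, overnight rt, 665/620 nm) and normalized to BCA total protein. Values are % change versus vehicle ±SD; 5-11 mice per group.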

[5] = tested on: Mus musculus; test: In vivo inhibition of mRNA splicing of human SMN2 exon 7 in FVB.Cg-Tg(SMN2 delta 7 exon)4299Ahmb Tg(SMN2)89Ahmb Smn1tm1Msd/J mouse assessed as median survival time at 3 mg/kg/day, ip administered on postnatal day 3 to day 23 (reference value: 14 days); format: functional
[6] = tested on: Mus musculus; test: In vivo inhibition of mRNA splicing of human SMN2 exon 7 in FVB.Cg-Tg(SMN2 delta 7 exon)4299Ahmb Tg(SMN2)89Ahmb Smn1tm1Msd/J mouse assessed as increase in SMN protein level in quadriceps at 3 mg/kg, ip qd administered on postnatal day 3 to day 9 by HTRF assay relative to control; format: functional; parameters: scale not given: the % may be the effect or the level left; procedure, shortened: as §1
[7] = organism: Homo sapiens; test: Inhibition of mRNA splicing of SMN2 exon 7 in GM03813 fibroblasts derived from SMA patient assessed as compound concentration required to increase SMN protein level by 1.5 times after 24 hrs by HTRF assay
[8] = tested on: Mus musculus; test: In vivo inhibition of mRNA splicing of human SMN2 exon 7 in FVB.Cg-Tg(SMN2 delta 7 exon)4299Ahmb Tg(SMN2)89Ahmb Smn1tm1Msd/J mouse assessed as increase in SMN protein level in brain at 3 mg/kg, ip qd administered on postnatal day 3 to day 9 by HTRF assay relative to control; format: functional; parameters: scale not given: the % may be the effect or the level left; procedure, shortened: as §1
[9] = tested on: Mus musculus; test: In vivo inhibition of mRNA splicing of human SMN2 exon 7 in FVB.Cg-Tg(SMN2 delta 7 exon)4299Ahmb Tg(SMN2)89Ahmb Smn1tm1Msd/J mouse assessed as increase in SMN protein level in spinal cord at 1 mg/kg, ip qd administered on postnatal day 3 to day 9 by HTRF assay relative to control; format: functional; parameters: scale not given: the % may be the effect or the level left; procedure, shortened: as §1
[10] = tested on: Mus musculus; test: In vivo inhibition of mRNA splicing of human SMN2 exon 7 in FVB.Cg-Tg(SMN2 delta 7 exon)4299Ahmb Tg(SMN2)89Ahmb Smn1tm1Msd/J mouse assessed as increase in SMN protein level in brain at 1 mg/kg, ip qd administered on postnatal day 3 to day 9 by HTRF assay relative to control; format: functional; parameters: scale not given: the % may be the effect or the level left; procedure, shortened: as §1
[11] = tested on: Mus musculus; test: In vivo inhibition of mRNA splicing of human SMN2 exon 7 in FVB.Cg-Tg(SMN2 delta 7 exon)4299Ahmb Tg(SMN2)89Ahmb Smn1tm1Msd/J mouse assessed as median survival time at 0.3 mg/kg/day, ip administered on postnatal day 3 to day 23 (reference value: 14 days); format: functional
[12] = tested on: Mus musculus; test: In vivo inhibition of mRNA splicing of human SMN2 exon 7 in FVB.Cg-Tg(SMN2 delta 7 exon)4299Ahmb Tg(SMN2)89Ahmb Smn1tm1Msd/J mouse assessed as median survival time at 0.1 mg/kg/day, ip administered on postnatal day 3 to day 23 (reference value: 14 days); format: functional
[13] = tested on: Mus musculus; test: In vivo inhibition of mRNA splicing of human SMN2 exon 7 in FVB.Cg-Tg(SMN2 delta 7 exon)4299Ahmb Tg(SMN2)89Ahmb Smn1tm1Msd/J mouse assessed as median survival time at 2 mg/kg/day, po bid administered on postnatal day 24 (reference value: 14 days); format: functional
[14] = tested on: Mus musculus; test: In vivo inhibition of mRNA splicing of human SMN2 exon 7 in FVB.Cg-Tg(SMN2 delta 7 exon)4299Ahmb Tg(SMN2)89Ahmb Smn1tm1Msd/J mouse assessed as median survival time at 0.6 mg/kg/day, po bid administered on postnatal day 24 (reference value: 14 days); format: functional
[15] = tested on: Mus musculus; test: In vivo inhibition of mRNA splicing of human SMN2 exon 7 in FVB.Cg-Tg(SMN2 delta 7 exon)4299Ahmb Tg(SMN2)89Ahmb Smn1tm1Msd/J mouse assessed as increase in SMN protein level in brain at 0.03 mg/kg, ip qd administered on postnatal day 3 to day 9 by HTRF assay relative to control; format: functional; parameters: scale not given: the % may be the effect or the level left; procedure, shortened: as §1
[16] = tested on: Mus musculus; test: In vivo inhibition of mRNA splicing of human SMN2 exon 7 in FVB.Cg-Tg(SMN2 delta 7 exon)4299Ahmb Tg(SMN2)89Ahmb Smn1tm1Msd/J mouse assessed as increase in SMN protein level in quadriceps at 0.03 mg/kg, ip qd administered on postnatal day 3 to day 9 by HTRF assay relative to control; format: functional; parameters: scale not given: the % may be the effect or the level left; procedure, shortened: as §1
[17] = tested on: Mus musculus; test: In vivo inhibition of mRNA splicing of human SMN2 exon 7 in FVB.Cg-Tg(SMN2 delta 7 exon)4299Ahmb Tg(SMN2)89Ahmb Smn1tm1Msd/J mouse assessed as increase in SMN protein level in spinal cord at 0.03 mg/kg, ip qd administered on postnatal day 3 to day 9 by HTRF assay relative to control; format: functional; parameters: scale not given: the % may be the effect or the level left; procedure, shortened: as §1

Structure (SMILES) | EC1.5 [1] [nM] | MST [2] [days] | MST [3] [days] | Activity [4] [%] | MST [5] [days] | Activity [6] [%] | EC1.5 [7] [nM] | Activity [8] [%] | Activity [9] [%] | Activity [10] [%] | MST [11] [days] | MST [12] [days] | MST [13] [days] | MST [14] [days] | Activity [15] [%] | Activity [16] [%] | Activity [17] [%]
Cc1cn2nc(-c3cc(=O)n4cc(N5CCN(C)CC5)ccc4n3)cc2c(C)n1 | 35 | 45 | >190 | 129 | >190 | 218 | 160 | 230 | 123 | 149 |  |  |  |  |  |  | 
Cc1cn2cc(-c3cc4ccc(N5CCN(C)CC5)cc4c(=O)o3)nc2c(C)n1 |  |  |  | 343 |  | 517 |  | 395 | 203 | 345 | >100 | >100 | >100 | >100 |  |  | 
CCN1CCN(c2ccc3cc(-c4cn5cc(C)nc(C)c5n4)c(=O)oc3c2)C[C@@H]1C |  | >150 |  |  |  |  | 44 |  |  |  | >55 | 34 | >55 | 34 | -10 | -3 | 7
